A short description of this data set: Toxicity liver stage against HepG2, at 10uM. It counts as cell-based. On the set-up: test concentration 10 uM, cell line HepG2-A16-CD81EGFP. Particulars: human, HepG2-A16-CD81EGFP cells; read-out: INHIBITION
Put shortly: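 Uninfected HepG2-A16-CD81EGFP cells, 3 × 10^3 per well, 1536-well, plated on prespotted compound at 10 μM final, parasite-free screening media added to match infected plates; puromycin 10 μM positive, DMSO 0.5% negative; run in parallel with 48 h PbLuc assay at 37 °C, 5% CO2; viability by CellTiter-Glo luminescence, normalized to controls.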

Molecules are shown by their SMILES.

`COc1ccccc1NC(=O)NC(C)c1nc[nH]n1` (centres undefined): the cytotoxicity at 10 µM is 2.8%.
For `CC(C)N1CCC(Cc2cncc(-c3ccccc3C(=O)O)n2)CC1` the value was 0.822%; for `CCn1ncc2c1CCCC2NCc1ccc(C)s1` (centres undefined), -6.73%; for `CC(=O)Nc1ccc(-n2cncn2)c(F)c1`, -11.3%.
For `O=C(NCc1cccs1)C1CNCC12CCOCC2` (centres undefined) the value was -5.43%; for `Cc1nn(C)c2cnn(CC(=O)NCc3ccc(F)cc3)c12`, 8.27%; for `CC(C)(CO)Nc1c(NCc2ccccc2)c(=O)c1=O`, -2.96%.
For `N#Cc1ccc(CN(CC(N)=O)C2CCCC2)c(Br)c1` the value was 30.1%; for `Cc1ccc2c(n1)N(Cc1cccnc1)CCN(C1CCOCC1)C2`, -71.6%; for `Cc1cc(C)c2[nH]c(=O)c(CN3CCCC4(C3)CN(C)C(=O)O4)cc2c1` (centres undefined), -14.3%.
On to `Cc1nc(C)c(C(=O)N2CCCC2(C)C(=O)NC2CCCC2)s1` (centres undefined), for which the cytotoxicity at 10 µM is -1.13%.
For `CCN1CCCC(c2c(-c3ccccc3)ncn2CCc2c[nH]cn2)C1` (centres undefined) the value was -10.9%; for `CC(C)COCCC(=O)Nc1c(-c2ccc(F)cc2)ncn1C`, -1.18%.
Take `COCC(=O)N1CCC(c2nc3ccc(N4CCCC4)cn3n2)CC1`: the cytotoxicity at 10 µM was -15.4%.
For `CN1C(=O)C2(CCN(Cc3nccn3C)CC2)c2ccccc21` the value was 1.49%; for `CN(C)C(=O)N1C[C@H]2CC[C@@H](C1)N(Cc1nnc(-c3ccco3)o1)C2`, 5.9%.
As to `Cn1ccc(C2CCCCN2C(=O)c2cccc(-n3cccn3)c2)n1` (centres undefined), the cytotoxicity at 10 µM is -0.874%.
In the case of `Cc1nn(C)c(C)c1C1CCCN1Cc1nc(-c2ccccn2)no1` (centres undefined) it was -5.29%; in that of `Fc1cnc(N2CCCC3(CCN(Cc4nccs4)C3)C2)nc1` (centres undefined), -67.9%.
Take `CCC1CN(CC(=O)N2CCC2)CCN1CCOC` (centres undefined): the cytotoxicity at 10 µM is -9.78%.
For the compound `CN(CC(=O)N(C)C(c1cccnc1)c1ccc(F)c(F)c1)C1CC1` (centres undefined), the cytotoxicity at 10 µM is -3.57%.
Regarding `CCC(C)N(C)CCNC(=O)c1ccccc1OCCOC` (centres undefined), the cytotoxicity at 10 µM came out at 0.386%.
In the case of `CCn1c(CN(C)C)nnc1C1CCN(Cc2ccc(Cl)cc2)CC1` it was 1.77%.
As for `Fc1ccc2nc([C@H]3CCNC3)[nH]c2c1`, the cytotoxicity at 10 µM worked out at 9.21%.
For `OCC1CCCN1c1cc(NCCc2ccccn2)ncn1` (centres undefined) the value was -0.813%; for `CCc1c(C)nc2n(c1=O)CC(C(=O)Nc1ccccc1F)CS2` (centres undefined), 1.57%.
Take `CCSc1ncc(-c2cc(C3CC3)nc(N)c2C#N)cn1`: the cytotoxicity at 10 µM came to 6.99%.
For `COCC(=O)N1C[C@H]2CNC[C@@]2(C(=O)NCc2snnc2C)C1` the value was 8.27%.
In the case of `Cc1cc(CNCC2Cn3nnc(C)c3CO2)oc1C` (centres undefined) it was 6.65%.
In the case of `Cc1ccc(Oc2ncccc2C(=O)N(C)CCCN(C)C)cc1`, the cytotoxicity at 10 µM was determined as 1.73%.
In the case of `COc1ccc(CN(C)C(=O)CCc2c(C)nc(C)[nH]c2=O)cc1OC` it was -11.2%; in that of `CN1CCN(C(=O)c2cc(C#N)cn2C)c2ccccc2C1`, 5.45%.
Take `COCCCNC(=O)CN(C)C(C)c1nc(C(C)C)no1` (centres undefined): the cytotoxicity at 10 µM stood at 8.24%.
In the case of `CCn1cnnc1CNC(=O)NCC(c1cccs1)N1CCCC1` (centres undefined) it was -7.72%; in that of `O=C1CCC2(CCN(c3ncc(F)cn3)CC2)N1CCN1CCCC1`, 10.5%; in that of `CCNC(=O)N(C)C1CCN(Cc2ncc(C)c(OC)c2C)CC1`, -0.514%.
For `O=c1[nH]c2cn(-c3ccc(F)cc3)c(=O)n2n1Cc1cccc(Cl)c1` the value was 6.59%.
For `Cc1cnn(CC2CCCN2CC(=O)Nc2cc(C(C)C)no2)c1` (centres undefined) the value was 4.23%; for `COCC(=O)Nc1ccc(N2CCC(OC)CC2)c(C(F)(F)F)c1`, -0.0399%.
Consider `Cc1noc(C2CCCN(C(=O)c3ccc(Cl)cc3F)C2)n1` (centres undefined), for which the cytotoxicity at 10 µM was -25.3%.
For `COC(=O)c1cccc(-c2nc(CC3CCN(C)CC3)no2)c1` the value was -1.6%.
In the case of `Cc1cnn(CCNCc2csc(COc3ccccc3)n2)c1` it was 1.77%.
For `CCC1(CO)CCCN(C(=O)c2cc(COc3cccc(F)c3)[nH]n2)C1` (centres undefined) the value was 5.31%; for `CC1CN(CC(=O)NC(C2CC2)C2CC2)CCN1Cc1nccn1C` (centres undefined), -6.48%.
With `CN(C)S(=O)(=O)c1csc(C(=O)N2CCSCC2)c1`, the cytotoxicity at 10 µM was -51.6%.
In the case of `Cc1c(Cl)ccc2ccc(NC(CO)CO)nc12` it was -7.78%; in that of `CC(C)[C@H]1COC(=O)N1Cc1nccn1C(C)C`, 6.35%.
As to `Cc1nn(C)c(C)c1CC(=O)NCC1(C(N)=O)CCOCC1`, the cytotoxicity at 10 µM is 0.63%.
In the case of `Cc1occc1C(=O)N1Cc2nccn2CC(CN2CCCC2)C1` (centres undefined), the cytotoxicity at 10 µM was -105%.
For `Cn1ccnc1CN1CCCC(CCCc2ccccn2)(C(N)=O)C1` (centres undefined) the value was 2.83%.
`Cc1[nH]c2c(F)cccc2c1CC(=O)NCCCc1csc(N)n1`: the cytotoxicity at 10 µM was -3.57%.
For `Cc1cc(-c2cnc(NC3CC3)nc2-c2ccoc2)on1` the value was -25.6%; for `Cc1ccc(OCC(=O)Nc2cnccc2SCCCO)cc1C`, -2.35%; for `COc1ccc(C2=NOC(CC#N)C2)cc1` (centres undefined), 1.52%.
On to `Cc1cnc(CN2CCCC2c2noc(C3CC3)n2)cn1` (centres undefined), for which the cytotoxicity at 10 µM was -13.5%.
For `COc1cccc(CN2CCCC3(CCN(C(=O)c4ccco4)C3)C2)c1` (centres undefined) the value was 6.34%; for `O=C(NCC1CC(=O)N(CCc2ccccc2)C1)c1ccc[nH]1` (centres undefined), -0.553%; for `CCCOc1cc(C)ccc1NC(=O)NCCNC(=O)C(C)C`, 8.31%.
`O=C(NCc1nn(-c2ccccc2)c2c1CCC2)NC1CC1`: the cytotoxicity at 10 µM is -9.14%.
For `CCN1CCNC(=O)C12CCN(C(=O)c1ccccn1)CC2` the value was -0.514%; for `Cc1ccc(-c2ccc(=O)n(CC(=O)Nc3nccs3)n2)cc1`, -10.2%.
For `Cc1noc(CN2CC=C(c3cnn(C4CCS(=O)(=O)C4)c3)CC2)n1` (centres undefined) the value was -0.89%.
On to `O=C(NCc1nnc2n1CCC2)N1CCc2sccc2C1`, for which the cytotoxicity at 10 µM is -12.5%.
Take `CN(C)C(=O)COC[C@@]12CCC[C@@H]1CNC2`: the cytotoxicity at 10 µM turned out to be 0.903%.
For `CS(=O)(=O)NCc1noc2c1CN(C(=O)C1CCC1)CC2` the value was -105%.
For `O=C(c1cc(-n2cnnn2)ccc1Cl)N1CCC2(CC1)OCCO2` the value was -1.66%; for `CCc1ncc(CN(CCc2ccccc2)Cc2cccs2)cn1`, 2.44%.
For the compound `O=C(CC(SC1CCCCC1)C(=O)O)c1ccc(Cl)cc1` (centres undefined), the cytotoxicity at 10 µM was 3.16%.
As to `CCN(Cc1cccc(C)c1)Cn1nc(C)c2c(C)onc2c1=O`, the cytotoxicity at 10 µM was -1.03%.
In the case of `CCCS(=O)(=O)NCCc1ncc(C)s1` it was -9.31%; in that of `NC(CNS(=O)(=O)Cc1cccc2cccnc12)c1ccccc1` (centres undefined), -5.39%.
Consider `CC(C)Cc1cc(C(=O)N2CCCN(c3ncccn3)CC2)[nH]n1`, for which the cytotoxicity at 10 µM came out at 4.57%.
In the case of `Cc1ccc(C(=O)NS(C)(=O)=O)cc1-n1cccc1` it was -3.47%; in that of `COC(CNC(=O)C1CCCC1)c1ccc(C)s1` (centres undefined), 4.45%.
For `COC1CCN(C(=O)c2c(Cl)c3ccccc3n2C)CC1` the value was 4.39%; for `CN(C)C(=O)[C@@H]1C[C@@H]2CCN(Cc3nccs3)C[C@@H]2O1`, 2.67%.
For `CCCN(CCC)c1ncc(S(=O)(=O)c2ccc(C)cc2)c(N)n1` the value was 3.19%; for `O=S(=O)(C1CC1)N1CCC2(CCCN(c3ncccn3)C2)C1` (centres undefined), -4.02%; for `CCCc1nc(C(C)(C)NC(=O)C2CC(=O)N(CC)C2)no1` (centres undefined), 3.51%.
Regarding `Cn1cc(NC(=O)C2CC(=O)N(c3n[nH]c4cccc(F)c34)C2)cn1` (centres undefined), the cytotoxicity at 10 µM was 4.59%.
For `Cc1cc(CS(=O)(=O)CC(=O)N2c3ccccc3CC2C)no1` (centres undefined) the value was -0.284%.
For `Cc1cc(C)c(C(=O)N2CCC3(CCCNC3)C2)cc1C` (centres undefined) the value was 2.52%.
For `CN1CCN(C(=O)C[C@@H]2COC[C@H]3CN(c4ccncn4)C[C@@H]23)CC1` the value was -134%; for `O=C(O)c1ncccc1OCC(F)(F)F`, -8.76%.
Consider `CCn1cnnc1CNC(=O)c1ccc(Cl)cc1F`, for which the cytotoxicity at 10 µM is -0.457%.
For `CC(O)(CNC(=O)NCCc1ccc2c(c1)CCO2)c1ccccc1` (centres undefined) the value was 6.36%.
For `COc1cccc2c1CCC2NC(=O)NCc1csc(N(C)C)n1` (centres undefined) the value was -1.37%.
For `O=C(Nc1cc(-c2ccncc2)no1)C1CCC1` the value was -12.6%.
Take `Cc1nccn1-c1ccc(CNS(=O)(=O)N2CCCC(C)C2)cn1` (centres undefined): the cytotoxicity at 10 µM came out at 5.39%.
In the case of `Cc1c(-c2ccccc2)ncn1CCCNc1cccnc1` it was 2.06%.
In the case of `O=c1ccc(-n2cccn2)nn1CCNS(=O)(=O)c1ccc(F)c(Cl)c1` it was 1.48%.
Consider `O=C(Cc1cccc(F)c1)NCCNCc1ccc2c(c1)CCO2`, for which the cytotoxicity at 10 µM was -12.5%.
As to `CN(C)CCCNC(=O)c1ccc(Cl)cc1Cl`, the cytotoxicity at 10 µM is -21%.
In the case of `Cc1c(Br)cccc1C(=O)NC(C)CN1CCCC1=O` (centres undefined) it was -1.58%; in that of `Cc1cnn(C2CN(Cc3ccc4c(c3)OCCO4)C2)c1`, 16.3%; in that of `COc1ccc2c(c1)CCCN2C(=O)NC1CCCCNC1=O` (centres undefined), -139%.
In the case of `COCCn1/c(=N\C(=O)CN(C)S(C)(=O)=O)sc2cc(Cl)ccc21` it was -13.7%; in that of `CC(C)c1nnc2n1CCN(Cc1nc(-c3ccoc3)no1)C2`, -3.69%.
As to `Cc1cc(-c2cnn(CCNC(=O)Cc3ccccn3)c2C2CC2)on1`, the cytotoxicity at 10 µM came to 2.8%.

The values above are taken from ChEMBL document CHEMBL4513216, “Probing the Open Global Health Chemical Diversity Library for Multistage-Active Starting Points for Next-Generation Antimalarials” (ACS Infect Dis, 2020).
